Experimental findings from ChEMBL document CHEMBL1154529, “Conformationally constrained opioid ligands: the Dmt-Aba and Dmt-Aia versus Dmt-Tic scaffold” (Bioorg Med Chem Lett, 2009) are described below.

Residues, ends and D or L forms follow the SMILES beside them.

The species named for assay [1] is Rattus norvegicus. As to the kind of experiment: Selectivity ratio of Ki for Sprague-Dawley rat mu opioid receptor to Ki for Sprague-Dawley rat delta opioid receptor.
Assay [2] deals with Mu-type opioid receptor (Cavia porcellus, UniProt P97266). As to the kind of experiment: Agonist activity at mu opioid receptor in Hartley guinea pig assessed as inhibition of electrically evoked ileum contraction by GPI test. Format: functional, tissue-based. The procedure, abridged:
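Isolated tissue bioassays: mouse vas deferens (delta) and guinea-pig ileum (mu). Agonism expressed as IC50 read from dose–response curves. Internal standards were deltorphin C (MVD) and dermorphin (GPI). Mean ± SEM of at least six fresh tissue samples.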

In assay [3] the target is Mu-type opioid receptor (Rattus norvegicus, UniProt P33535). Nature of the assay: Displacement of [3H]DAMGO from mu opioid receptor in Sprague-Dawley rat brain synaptosomal membranes. Format: cell membranes, Membrane. The procedure, abridged:
(§1)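 Radioligand competition in rat brain synaptosomal preparations. Peptides tested at five to eight graded doses, each assay in duplicate, repeated three to six times on several different synaptosomal preparations. Ki calculated by Cheng–Prusoff; mean ± SEM.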

Assay [4] has as its target Delta-type opioid receptor (Rattus norvegicus, UniProt P33533). Nature of the assay: Displacement of [3H]DPDPE from delta opioid receptor in Sprague-Dawley rat brain synaptosomal membranes. Format: cell membranes, Membrane. The procedure, abridged: as §1
The species named for assay [5] is Rattus norvegicus. Nature of the assay: Selectivity ratio of Ki for Sprague-Dawley rat delta opioid receptor to Ki for Sprague-Dawley rat mu opioid receptor.
Assay [6] addresses T1, Delta-type opioid receptor (Mus musculus, UniProt P32300). Nature of the assay: Antagonist activity at delta opioid receptor in mouse assessed as effect on electrically evoked vas-deferens contraction by MVD test. Format: functional. To be noted: read-out: pA2 (converted).
In assay [7] the target is T1, Delta-type opioid receptor. Nature of the assay: Agonist activity at delta opioid receptor in mouse assessed as inhibition of electrically evoked vas-deferens contraction by MVD test.

T1 sequence (P32300 whole entry): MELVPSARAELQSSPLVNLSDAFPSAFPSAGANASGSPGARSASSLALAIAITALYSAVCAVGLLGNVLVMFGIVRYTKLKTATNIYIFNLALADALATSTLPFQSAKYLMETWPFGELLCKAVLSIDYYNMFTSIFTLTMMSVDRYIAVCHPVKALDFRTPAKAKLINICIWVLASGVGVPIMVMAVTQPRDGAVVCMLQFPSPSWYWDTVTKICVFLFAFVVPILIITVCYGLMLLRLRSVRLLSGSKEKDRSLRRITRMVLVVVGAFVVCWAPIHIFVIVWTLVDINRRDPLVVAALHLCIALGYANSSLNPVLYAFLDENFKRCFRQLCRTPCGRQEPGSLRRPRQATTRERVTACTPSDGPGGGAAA
Delta-type opioid receptor (Rattus norvegicus, UniProt P33533), sequence (P33533 whole entry): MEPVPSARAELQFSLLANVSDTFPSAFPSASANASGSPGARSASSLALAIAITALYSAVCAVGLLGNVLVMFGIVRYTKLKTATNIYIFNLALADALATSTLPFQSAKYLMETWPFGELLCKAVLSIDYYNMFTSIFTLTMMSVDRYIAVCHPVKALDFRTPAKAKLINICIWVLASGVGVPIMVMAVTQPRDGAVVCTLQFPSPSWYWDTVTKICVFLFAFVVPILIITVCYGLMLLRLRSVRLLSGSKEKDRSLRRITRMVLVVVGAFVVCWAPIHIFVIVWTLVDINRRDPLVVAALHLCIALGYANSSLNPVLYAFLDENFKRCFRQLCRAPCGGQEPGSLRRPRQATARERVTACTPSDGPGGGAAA
Mu-type opioid receptor (Cavia porcellus, UniProt P97266), sequence (P97266 whole entry): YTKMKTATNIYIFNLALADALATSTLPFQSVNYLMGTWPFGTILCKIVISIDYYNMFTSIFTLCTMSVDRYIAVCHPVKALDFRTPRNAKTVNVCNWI
Mu-type opioid receptor (Rattus norvegicus, UniProt P33535), sequence (P33535 whole entry): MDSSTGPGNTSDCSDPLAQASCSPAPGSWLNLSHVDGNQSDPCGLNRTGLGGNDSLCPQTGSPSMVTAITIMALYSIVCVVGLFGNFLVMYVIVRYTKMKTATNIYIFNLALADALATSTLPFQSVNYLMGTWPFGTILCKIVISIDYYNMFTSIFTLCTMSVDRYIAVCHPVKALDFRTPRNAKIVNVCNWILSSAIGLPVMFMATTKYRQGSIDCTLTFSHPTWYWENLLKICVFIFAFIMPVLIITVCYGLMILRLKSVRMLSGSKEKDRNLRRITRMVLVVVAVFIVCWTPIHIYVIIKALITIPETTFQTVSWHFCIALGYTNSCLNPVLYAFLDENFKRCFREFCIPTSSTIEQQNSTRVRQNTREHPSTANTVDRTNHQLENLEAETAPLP

One may read the IC50 as the concentration needed to halve the response being measured. By Ki is commonly meant a dissociation constant, usually derived from enzyme kinetics or from competition with a known ligand. `Cc1cc(O)cc(C)c1C[C@H](N)C(=O)N[C@H]1Cc2c([nH]c3ccccc23)CN(CC(=O)O)C1=O`: the Ratio Ki in the assay listed under Rattus norvegicus [1] stood at 1.8. On Mu-type opioid receptor [2], the IC50 is over 20000 nM. Moreover, the values for the Ki (at Mu-type opioid receptor [3]; in assay [4]) were 1450 nM and 806 nM, respectively.

For the molecule `Cc1cc(O)cc(C)c1C[C@@H](C(=O)N[C@@H]1Cc2c([nH]c3ccccc23)CN(CC(=O)NCc2ccccc2)C1=O)N(C)C`, the Ratio Ki in the assay listed under Rattus norvegicus [5] was 5. Also, the Ki at Mu-type opioid receptor [3] was 133 nM; in assay [4] it was 681 nM.

Regarding `Cc1cc(O)cc(C)c1C[C@@H](C(=O)N[C@H]1Cc2ccccc2CNC1=O)N(C)C`, in the assay filed under Rattus norvegicus [1], the Ratio Ki turned out to be 3.2. The IC50 (at Mu-type opioid receptor [2]; in assay [7]) was over 20000 nM in each case. Moreover, in assay [6], the Kb was 63.1 nM. Also, the Ki at Mu-type opioid receptor [3] is 64.9 nM; in assay [4], 20.5 nM.

Turning to `Cc1cc(O)cc(C)c1C[C@H](N)C(=O)N[C@H]1Cc2ccccc2CN([C@@H](CC(=O)O)C(=O)NCc2ccccc2)C1=O`, the Ratio Ki in the assay filed under Rattus norvegicus [5] was 2.3. Also, the results for the Ki (at Mu-type opioid receptor [3]; in assay [4]) were 630 nM and 1480 nM, respectively.

For the molecule `Cc1cc(O)cc(C)c1C[C@H](N)C(=O)N[C@@H]1Cc2c([nH]c3ccccc23)CN(CC(=O)O)C1=O`, the Ratio Ki in the assay filed under Rattus norvegicus [1] is 4. Besides, the Ki at Mu-type opioid receptor [3] came to 2900 nM; in assay [4] it was 720 nM.

With `Cc1cc(O)cc(C)c1C[C@@H](C(=O)N[C@H]1Cc2c([nH]c3ccccc23)CN(CC(=O)O)C1=O)N(C)C`, the Ratio Ki in the assay listed under Rattus norvegicus [1] turned out to be 132. The IC50 (on Mu-type opioid receptor [2]; in assay [7]) was over 20000 nM each time. In addition, the Kb in assay [6] was 5.01 nM. Further, the Ki was 875 nM at Mu-type opioid receptor [3] and 6.64 nM in assay [4].

For the molecule `Cc1cc(O)cc(C)c1C[C@@H](C(=O)N[C@@H]1Cc2c([nH]c3ccccc23)CN(CC(=O)O)C1=O)N(C)C`, the Ratio Ki in the assay listed under Rattus norvegicus [1] came to 8.8. Moreover, the figures for the Ki (at Mu-type opioid receptor [3]; in assay [4]) were 10100 nM and 1150 nM, respectively.

In the case of `Cc1cc(O)cc(C)c1C[C@H](N)C(=O)N1Cc2ccccc2C[C@H]1C(=O)NCC(=O)NCc1ccccc1` (HELM PEPTIDE1{[Cc1cc(O)cc(C)c1C[C@H](N)C(=O)[*:2]].[Tic].G.[c1ccc(CN[*:1])cc1]}$$$$V2.0), the Ratio Ki in the assay listed under Rattus norvegicus [1] is 5.2. In addition, in assay [6], the Kb is 0.501 nM.

As for `Cc1cc(O)cc(C)c1C[C@H](N)C(=O)N[C@@H]1Cc2c([nH]c3ccccc23)CN(CC(=O)NCc2ccccc2)C1=O`, the Ratio Ki in the assay filed under Rattus norvegicus [5] amounted to 48. The IC50 on Mu-type opioid receptor [2] is 14.9 nM; in assay [7], 1500 nM. In addition, the Ki on Mu-type opioid receptor [3] was 3.35 nM; in assay [4], 161 nM.

For the molecule `Cc1cc(O)cc(C)c1C[C@H](N)C(=O)N[C@H]1Cc2ccccc2CN([C@@H](CCCCN)C(=O)NCc2ccccc2)C1=O`, in the assay listed under Rattus norvegicus [5], the Ratio Ki came out at 29. The IC50 at Mu-type opioid receptor [2] is 3270 nM. The Ki came out at 10.1 nM at Mu-type opioid receptor [3] and 290 nM in assay [4].

In the case of `Cc1cc(O)cc(C)c1C[C@H](N)C(=O)N[C@H]1Cc2c([nH]c3ccccc23)CN(CC(=O)NCc2ccccc2)C1=O`, the Ratio Ki in the assay listed under Rattus norvegicus [5] was 7.2. Also, the IC50 on Mu-type opioid receptor [2] amounted to 1800 nM. Further, the Ki on Mu-type opioid receptor [3] turned out to be 50 nM; in assay [4], 358 nM.

Consider `Cc1cc(O)cc(C)c1C[C@H](N)C(=O)N[C@H]1Cc2ccccc2CN(CC(=O)NCc2ccccc2)C1=O`, for which the Ratio Ki in the assay listed under Rattus norvegicus [5] amounted to 24. For the same molecule, the results for the Ki (on Mu-type opioid receptor [3]; in assay [4]) were 0.46 nM and 11 nM, respectively.

Consider `Cc1cc(O)cc(C)c1C[C@H](N)C(=O)N[C@H]1Cc2c([nH]c3ccccc23)CN(CC(=O)OCc2ccccc2)C1=O`, for which the Ratio Ki in the assay filed under Rattus norvegicus [5] came out at 17. Further, the Ki at Mu-type opioid receptor [3] was found to be 244 nM; in assay [4], 4060 nM.

Consider `Cc1cc(O)cc(C)c1C[C@H](N)C(=O)N[C@H]1Cc2ccccc2CNC1=O`, for which the Ratio Ki in the assay listed under Rattus norvegicus [5] is 30. The IC50 at Mu-type opioid receptor [2] amounted to 631 nM. Also, the Ki is 12.4 nM at Mu-type opioid receptor [3] and 368 nM in assay [4].
